Published values of several laboratories.
Converted amounts (≈) assume the structure as drawn.
Read-out: microbial growth

`Nc1ccc(-c2nc(-c3ccc(Oc4ccccc4)cc3)no2)cc1` has an MIC of greater than 32 µg/mL (Enterococcus faecium; broth dilution; 24 h).
For `O=C(O)c1cccc(-n2c(/C=C/c3ccc(F)cc3)nc3ccncc3c2=O)c1`, the MIC was greater than 128 µg/mL (Enterococcus faecium; broth dilution; NCTC7171).
`CO[C@@H](C(N)=O)[C@H](NC(=O)c1ccc(NC(=O)c2ccc(C#N)cc2)cc1)C(=O)Nc1ccc(C(=O)Nc2ccc(C(=O)Nc3ccc(C(=O)O)cc3)c(O)c2OC(C)C)cc1` has an MIC of no more than 0.03 µg/mL (Citrobacter freundii; DSM30039).
For `COCCNc1ccc(-c2nc(-c3ccc(Oc4ccccc4)cc3)no2)cc1`, the MIC was greater than 32 µg/mL (Enterococcus faecium; broth dilution; 24 h).
The MIC of `C[C@@H](O)[C@H]1C(=O)N2C(C(=O)O)=C(S[C@@H]3CN[C@H](C(=O)N(C)C)C3)[C@H](C)[C@H]12` is reported as greater than 64 µg/mL (Citrobacter freundii; broth dilution; clinical isolate).
`O=C(O)c1cccc(-n2c(/C=C/c3ccc(F)c(F)c3)nc3ccccc3c2=O)c1` gave an MIC of greater than 128 µg/mL (Enterococcus faecium; broth dilution; NCTC7171).
The MIC of `O=C(O)COc1cccc(Oc2ccc(-c3noc(-c4ccc(O)cc4)n3)cc2)c1` is reported as greater than 32 µg/mL (Enterococcus faecium; broth dilution; 24 h).
`O=C(O)c1cn(C2CC2)c2cc(N3CCNCC3)c(F)cc2c1=O` has an MIC of no more than 0.03 µg/mL (Citrobacter freundii; DSM30039).
`C[N+](C)(C)CCCc1ccc(Oc2ccc(-c3noc(-c4ccc(O)cc4)n3)cc2)cc1.[I-]` has an MIC of 16 µg/mL (Enterococcus faecium; broth dilution; 24 h).
For `O=C(O)c1cn(C2CC2)c2cc(N3CCNCC3)c(F)cc2c1=O`, the MIC was 1 µg/mL (≈ 3.02 µM) (Mycobacterium intracellulare; resazurin; ATCC23068).
`C/C(=C\c1ccc(C#N)cc1)C(=O)Nc1ccc(C(=O)N[C@@H](CC(N)=O)C(=O)Nc2ccc(C(=O)Nc3ccc(C(=O)Nc4ccc(C(=O)O)cc4)c(O)c3OC(C)C)cc2)cc1` gave an MIC of 0.06 µg/mL (≈ 0.0704 µM) (Citrobacter freundii; DSM30039).
The MIC of `N#Cc1ccc(/C=C/c2nc3ccncc3c(=O)n2-c2cccc(O)c2)cc1` is reported as 128 µg/mL (≈ 349 µM) (Enterococcus faecium; broth dilution; NCTC7171).
For `CC(C)Oc1c(-n2cc(-c3ccc(NC(=O)C(CC(N)=O)NC(=O)c4ccc(NC(=O)c5ccc(C#N)cc5)cc4)cc3)nn2)ccc(C(=O)Nc2ccc(C(=O)O)cc2)c1O` (stereo not drawn), the MIC was 0.5 µg/mL (≈ 0.598 µM) (Citrobacter freundii; DSM30039).
`O=C(O)c1cccc(-n2c(/C=C/c3ccc(Cl)cc3)nc3ccncc3c2=O)c1` has an MIC of greater than 128 µg/mL (Enterococcus faecium; broth dilution; NCTC7171).
For `O=C(O)c1cn(C2CC2)c2cc(N3CCNCC3)c(F)cc2c1=O`, the MIC was 0.63 µg/mL (≈ 1.9 µM) (Mycobacterium intracellulare; broth dilution; ATCC23068).
